The values below come from ChEMBL document CHEMBL4619820, “Development of Novel AKR1C3 Inhibitors as New Potential Treatment for Castration-Resistant Prostate Cancer” (J Med Chem, 2020).

The source made the active and inactive calls. The calls are words filed in the database; no cut-off is given here.

Series [1] can be described thus: Toxicity in Balb/c nu/nu athymic mouse xenografted with human 22Rv1 cells assessed as effect on lung histology at 100 mg/kg, ip dosed twice per week for 6 weeks by H and E staining dependent light microscopy based histopathological analysis. Format: organism-based, CWR22R. The following applies: in vivo, 1008 h. The method in brief: (§1)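 Mice carrying 22Rv1 xenografts were dosed intraperitoneally, with vehicle controls n=15 and treated groups n=10. Tissue sections of kidney, liver and lung were stained with hematoxylin and eosin and examined by light microscopy at ×40 magnification for histopathological changes.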
(In xenograft studies the graft and the host belong to different species.)

Series [2] is described as follows: Toxicity in Balb/c nu/nu athymic mouse xenografted with human 22Rv1 cells assessed as effect on body weight at 100 mg/kg, ip dosed twice per week for 6 weeks […]. The format is organism-based, CWR22R. Particulars: in vivo, 1008 h. Summed up: (§2)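 Mice carrying 22Rv1 xenografts received intraperitoneal injections. The vehicle control group had n=15 and each treated dose group had n=10. Average body weights were compared between treated and vehicle-control mice.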

Series [3] can be described thus: Toxicity in Balb/c nu/nu athymic mouse xenografted with human 22Rv1 cells assessed as effect on kidney histology at 100 mg/kg, ip dosed twice per week for 6 weeks by H and E staining dependent light microscopy based histopathological analysis. The following applies: in vivo, 1008 h. Format: organism-based, CWR22R. The method in brief: as §1
Series [4] has as its system CWR22R. Description: Antitumor activity against human 22Rv1 cells xenografted in Balb/c nu/nu athymic mouse assessed as increase in necrotic region in tumor tissue at 100 mg/kg, ip dosed twice per week for 6 weeks by H and E staining dependent light microscopy based histopathological analysis. The format is functional, organism-based. Summed up: (§3)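 Tumor tissue, plus liver, kidney and lung, from xenografted mice given ip 50 or 100 mg/kg; sections stained with hematoxylin and eosin and examined at ×40 for necrotic areas.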

The nature of series [5]: Toxicity in Balb/c nu/nu athymic mouse xenografted with human 22Rv1 cells assessed as effect on liver histology at 100 mg/kg, ip dosed twice per week for 6 weeks by H and E staining dependent light microscopy based histopathological analysis. Format: organism-based, CWR22R. The following applies: in vivo, 1008 h. The method in brief: as §1
For series [6], the system named is CWR22R. Description: Antitumor activity against human 22Rv1 cells xenografted in Balb/c nu/nu athymic mouse assessed as reduction in tumor volume at 100 mg/kg, ip dosed twice per week for 6 weeks. The format is functional, organism-based. Summed up: (§4)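 22Rv1 xenograft mice dosed intraperitoneally with vehicle (control, n=15), 50 mg/kg (n=10) or 100 mg/kg (n=10); tumor size followed over time; body weights recorded.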

The nature of series [7]: Toxicity in Balb/c nu/nu athymic mouse xenografted with human 22Rv1 cells assessed as effect on liver histology at 50 mg/kg, ip dosed twice per week for 6 weeks by H and E staining dependent light microscopy based histopathological analysis. The format is organism-based, CWR22R. The following applies: in vivo, 1008 h. The method in brief: as §1
Series [8] deals with T1, Aldo-keto reductase family 1 member C3 (Homo sapiens) (UniProt P42330).
T1 sequence (whole entry): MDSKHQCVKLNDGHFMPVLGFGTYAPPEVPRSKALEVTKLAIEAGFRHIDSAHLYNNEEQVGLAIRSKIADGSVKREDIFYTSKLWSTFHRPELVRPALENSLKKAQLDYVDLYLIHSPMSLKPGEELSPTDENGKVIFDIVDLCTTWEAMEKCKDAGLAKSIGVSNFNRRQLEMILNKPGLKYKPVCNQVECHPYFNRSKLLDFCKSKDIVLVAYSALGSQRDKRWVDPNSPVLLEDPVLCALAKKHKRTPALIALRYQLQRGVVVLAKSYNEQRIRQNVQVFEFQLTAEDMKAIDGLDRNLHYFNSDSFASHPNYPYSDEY
Nature of the series: Inhibition of AKR1C3 in human 22Rv1 cells assessed as as reduction in AR mRNA expression at 10 to 20 uM pre-incubated for 2 hrs before pregnenolone stimulation for 24 hrs by RT-qPCR analysis. Format: cell-based. Particulars: CWR22R. Summed up:
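22Rv1 cells pretreated 2 h with test agents, then stimulated 24 h with 20 nM pregnenolone; AR, TMPRSS2 and PSA mRNA measured by RT-qPCR, given as ratio to pregnenolone-free control.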

Series [9] can be described thus: Toxicity in Balb/c nu/nu athymic mouse xenografted with human 22Rv1 cells assessed as effect on lung histology at 50 mg/kg, ip dosed twice per week for 6 weeks by H and E staining dependent light microscopy based histopathological analysis. The format is organism-based, CWR22R. The following applies: in vivo, 1008 h. Summed up:
as §1

For series [10], the target named is T1, Aldo-keto reductase family 1 member C3 (Homo sapiens). Description: Inhibition of AKR1C3 in human 22Rv1 cells assessed as potentiation of enzalutamide-induced apoptosis by measuring reduction in BCl2 level at 10 uM pre-incubated for 2 hrs before addition of pregnenolone for 24 hrs by Western blot analysis. The format is cell-based. Particulars: CWR22R. Summed up: (§5)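 Apoptotic markers in 22Rv1: 2 h pretreatment with or without 10 μM inhibitor and/or 50 μM enzalutamide, then 24 h 20 nM pregnenolone; Bax/Bcl-2 ratio as percent of control; cleaved caspase-3 also by immunofluorescence with DAPI.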

The target is the same in series [11]. Description: Inhibition of AKR1C3 in human 22Rv1 cells assessed as potentiation of enzalutamide-induced apoptosis by measuring increase in cleaved caspase-3 level at 10 uM pre-incubated for 2 hrs before addition of pregnenolone for 24 hrs by Western blot analysis. The format is cell-based. Particulars: CWR22R. Summed up: as §5
A general note: In western blotting, separated proteins are transferred to a membrane and probed.

Series [12] shares this target. Description: Inhibition of AKR1C3 in human 22Rv1 cells assessed as as reduction in AR nuclear translocation at 10 pre-incubated for 2 hrs before 4AD addition for 24 hrs by Western blot analysis. Format: cell-based. Particulars: CWR22R. The method in brief:
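22Rv1 cells pretreated 2 h with or without 10 μM inhibitor, then exposed 24 h to 10 nM 4AD; nuclear AR measured by Western blot of cell extracts, normalized to Lamin A+C, as percent of control.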

Series [13] in a line: Toxicity in Balb/c nu/nu athymic mouse xenografted with human 22Rv1 cells assessed as effect on kidney histology at 50 mg/kg, ip dosed twice per week for 6 weeks by H and E staining dependent light microscopy based histopathological analysis. Format: organism-based, CWR22R. The following applies: in vivo, 1008 h. The method in brief:
as §1

The target of series [14] is T1, Aldo-keto reductase family 1 member C3 (Homo sapiens). Nature of the series: Inhibition of AKR1C3 in human 22Rv1 cells assessed as potentiation of abiraterone-induced apoptosis by measuring increase in DNA fragmentation at 10 uM pre-incubated for 2 hrs before addition of pregnenolone for 24 hrs by ethidium bromide staining based DNA agarose gel electrophores method. The format is cell-based. The following applies: CWR22R.

A short description of series [15]: Toxicity in Balb/c nu/nu athymic mouse xenografted with human 22Rv1 cells assessed as effect on body weight at 50 mg/kg, ip dosed twice per week for 6 weeks by H and E staining dependent light microscopy based histopathological analysis. Particulars: in vivo, 1008 h. Format: organism-based, CWR22R. The method in brief:
as §2

Another series concerns LNCaP. Description: Inhibition of pregnenolone-induced cell proliferation of human LNCAP cells at 10 to 20 uM incubated for 72 hrs by alamar blue assay. Format: functional, cell-based. The method in brief:
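LNCaP and androgen-low-sensitive LNCaP-E9 cells pretreated 2 h with inhibitor, then 72 h with 20 nM pregnenolone; viable cells expressed as percent of untreated LNCaP control.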
(In general: Alamar Blue is a resazurin reagent that responds to reducing activity.)

Series [16] concerns CWR22R. Description: Antitumor activity against human 22Rv1 cells xenografted in Balb/c nu/nu athymic mouse assessed as increase in necrotic region in tumor tissue at 50 mg/kg, ip dosed twice per week for 6 weeks by H and E staining dependent light microscopy based histopathological analysis. Format: functional, organism-based. The method in brief:
as §3

Series [17] has as its system CWR22R. Nature of the series: Antitumor activity against human 22Rv1 cells xenografted in Balb/c nu/nu athymic mouse assessed as reduction in tumor volume at 50 mg/kg, ip dosed twice per week for 6 weeks. Format: functional, organism-based. The method in brief: as §4
The subject of another series is PC-3. Nature of the series: Inhibition of cell proliferation of human PC3 cells at 10 to 20 uM incubated for 72 hrs by alamar blue assay. The format is functional, cell-based. The method in brief: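 PC3 cells (AKR1C3-positive, AR-negative) grown 72 h with or without inhibitor; growth curves of viable cell number compared with inhibitor-free cells.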

On to `CCc1cccc(NC(=O)c2cc3cccc(O)c3oc2=N)c1`, for which the Activity entry in series [1], in [2], in series [3] and in series [5] was “Non-Toxic” throughout. For the same compound, the result in the series with CWR22R [4] and in the series with CWR22R [6] was Active.

`Cc1ccc(NC(=O)c2cc3cccc(O)c3oc2=N)cc1`: the Activity entry in [7], in series [9], in series [13] and in series [15] was “Non-Toxic” each time. The inhibition entry (in series [8]; in series [10]; in [11]; in series [12]; in series [14]; in the series with LNCaP) was “Active” throughout. The inhibition entry in the series with PC-3 was “Active”. Besides, the result in the series with CWR22R [16] and in the series on CWR22R [17] was Active.

Consider `N=c1oc2c(O)cccc2cc1C(=O)Nc1ccc(F)cc1`, for which the inhibition entry (in series [8]; in [10]; in series [11]; in [12]; in [14]; with LNCaP) was “Active” throughout. Besides, the inhibition result in the series with PC-3 is “Active”.
